# Measurements published in PMC4096040 (The Journal of endocrinology, 2012).
# Assays:
# INS-1 cells [1] = assay: JC-1 Mitochondrial Membrane Potential Assay; format: cell-based; conditions: 18.25 μM t-BHP alone, 48 h, Fig. 2C
# INS-1 cells [2] = assay: Mitochondrial cytochrome c release; format: cell-based; conditions: 18.25 μM t-BHP alone, 72 h, Fig. 4A
# Summary of the method: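 INS-1 cells (100 000/well) were left untreated, given 18.25 μM t-BHP alone, or given t-BHP with 10 μM test compound for 72 h. They were processed according to the kit protocol, with cytochrome c labelled by FITC and nuclei by DAPI. Fluorescence microscopy followed, scoring loss of green signal as cytochrome c release.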
# INS-1 cells [3] = assay: Pan caspase activity; format: cell-based; conditions: 18.25 μM t-BHP alone, compared with the control group, Fig. 4C
# [4] = tested on: diaminopeptidyl peptidase-4 (DPP4); conditions: removal of the N-terminal two amino acids; ref Lovshin & Drucker 2009; cited from earlier work
# [5] = tested on: NEP 24.11, known as neprilysin; conditions: products include GLP1(28–36)amide; ref Hupe-Sodmann et al. 1995; cited from earlier work
Molecule,"mitochondrial potential, stressor alone (INS-1 cells [1])","cytochrome c release, stressor alone (INS-1 cells [2])","caspase activity, stressor alone (INS-1 cells [3])",T1/2 of modification to GLP1(9–36)amide by DPP4 [4] [min],cleavage by NEP 24.11 [5]
"CC(C)(C)OO [t-BHP, tert-butyl hydro-peroxide]",loss of mitochondrial potential,stimulated cytochrome c release,significant increase in caspase-3 activity,,
"GLP1(7–36)amide: 30 amino acid insulinotropic form of GLP1, known GLP1 receptor agonist",,,,1 to 2,cleaves GLP1(7–36)amide into several smaller peptides
